Source: ChEMBL document CHEMBL4257586, “Polyheteroaryl Oxazole/Pyridine-Based Compounds Selected in Vitro as G-Quadruplex Ligands Inhibit Rock Kinase and Exhibit Antiproliferative Activity” (J Med Chem, 2018)
Activity calls are given as the source filed them. The rule behind the calls is not given here.

Experiments:
A-431 = test: Antiproliferative activity against human A431 cells after 72 hrs by MTS assay; format: functional, cell-based; settings: A-431, 72 h
Procedure, shortened: (§1)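 Cells seeded at day 0 in 96-well plates, serial compound dilutions added at day 1; viable cells read 72 h after drug addition by MTS tetrazolium assay, in triplicate. IC50 taken as concentration halving cell growth. One first trial, then two additional experiments on selected compounds.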

M21 [1] = test: Antiproliferative activity against alpha5-integrin lacking human M21 cells after 72 hrs by MTS assay; format: functional, cell-based; settings: M21, 72 h; procedure, shortened: as §1
A-375 [2] = test: Induction of double stranded DNA breaks in human A375 cells assessed as gamma-H2Ax phosphorylation at 1 uM after 24 to 48 hrs by Hoechst 33342 staining-based laser confocal microscopy; format: functional, cell-based
HEK293 = test: Antiproliferative activity against HEK293 cells after 72 hrs by MTS assay; format: cell-based; settings: Homo sapiens, HEK293, 72 h; procedure, shortened: as §1
HeLa [3] = test: Induction of cell cycle arrest in human HeLa cells at 1 uM after 48 hrs by propidium iodide-staining based flow cytometry; format: functional
Procedure, shortened: (§2)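 HeLa cells serum-starved 96 h for synchronization, then released and treated 48 h. Fixed in ice-cold 70% ethanol 1 h, stained with propidium iodide 50 μg/mL plus RNase A 0.2 mg/mL for 15 min at 37 °C, and analyzed by FACS.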

HeLa [4] = test: Cytotoxicity against human HeLa cell spheroids assessed as cell growth inhibition at 570 nM administered at day 3 post expansion and […] by 3D-celltiter Glo assay; format: functional, cell-based
Procedure, shortened: (§3)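 HeLa cells plated at 800/well in ultralow-adherence plates; one spheroid formed within 24 h at 37 °C, 5% CO2, grown in complete medium. Drug added at day 3, at four concentrations per compound. Largest section area measured daily by confocal imaging, five spheroids per condition. ATP-based CellTiter-Glo 3D luminescence read at day 6 after dosing.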

A549 [5] = test: Cytotoxicity against human A549 cells assessed as presence of large vesicles at 1 uM after 24 to 48 hrs by Hoechst 33342 staining-based laser confocal microscopy; format: functional, cell-based
A-375 [6] = test: Antiproliferative activity against human A375 cells after 72 hrs by MTS assay; format: functional, cell-based; settings: A-375, 72 h; procedure, shortened: as §1
NCI-H358 = test: Antiproliferative activity against human NCI-H358 cells after 72 hrs by MTS assay; format: functional, cell-based; settings: NCI-H358, 72 h; procedure, shortened: as §1
[7] = Drug uptake in human HeLa cell nucleus at 2 uM after 17 hrs imaged with 488 nm excitation by intrinsic fluorescence based assay; format: ADME, subcellular
Procedure, shortened: (§4)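 HeLa cells treated 17 h at 2 μM, or 3.3 μM for one analogue. Imaged by confocal microscopy with no added fluorophore, using 488 nm excitation, plus 405 nm excitation for the 3.3 μM treatment. Intrinsic compound fluorescence was compared with cell background near 510 nm.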

M21 [8] = test: Antiproliferative activity against human M21 cells after 72 hrs by MTS assay; format: functional, cell-based; settings: M21, 72 h; procedure, shortened: as §1
HeLa [9] = test: Cytotoxicity against human HeLa cell spheroids assessed as effect on ATP content at 0.57 to 2 uM administered at day 3 post expansion and measured on day 6 by bioluminescence based assay; format: functional; procedure, shortened: as §3
[10] = Drug uptake in human HeLa cell cytoplasm at 2 uM after 17 hrs imaged with 488 nm excitation by intrinsic fluorescence based assay; format: ADME, subcellular; procedure, shortened: as §4
U-87 MG = test: Antiproliferative activity against human U87 cells after 72 hrs by MTS assay; format: functional, cell-based, U-87MG ATCC; procedure, shortened: as §1
[11] = Drug uptake in human HeLa cell nucleus at 3.3 uM after 17 hrs imaged with 405 nm excitation by intrinsic fluorescence based assay; format: ADME, subcellular; procedure, shortened: as §4
HeLa [12] = test: Cytotoxicity against human HeLa cell spheroids assessed as spheroid growth inhibition at 4 uM administered at day 3 post expansion and measured after […] by 3D-celltiter Glo assay relative to control; format: functional; procedure, shortened: as §3
[13] = Drug uptake in human HeLa cell cytoplasm at 3.3 uM after 17 hrs imaged with 405 nm excitation by intrinsic fluorescence based assay; format: ADME, subcellular; procedure, shortened: as §4
A549 [14] = test: Cytotoxicity against human A549 cells assessed as presence of large vesicles at 2 uM after 24 to 48 hrs by Hoechst 33342 staining-based laser confocal microscopy; format: functional, cell-based
HeLa [15] = test: Cytotoxicity against human HeLa cell spheroids assessed as effect on ATP content at 1 to 4 uM administered at day 3 post expansion and measured on day 6 by bioluminescence based assay; format: functional; procedure, shortened: as §3
[16] = molecular target: T1, Rho-associated protein kinase 2 (Homo sapiens, UniProt O75116); test: Inhibition of ROCK2 in human HeLa cells assessed as reduction in cofilin phosphorylation at Ser3 at 5 uM after 3 hrs by Western blot analysis; format: cell-based
T1 sequence (O75116 whole entry, looked up): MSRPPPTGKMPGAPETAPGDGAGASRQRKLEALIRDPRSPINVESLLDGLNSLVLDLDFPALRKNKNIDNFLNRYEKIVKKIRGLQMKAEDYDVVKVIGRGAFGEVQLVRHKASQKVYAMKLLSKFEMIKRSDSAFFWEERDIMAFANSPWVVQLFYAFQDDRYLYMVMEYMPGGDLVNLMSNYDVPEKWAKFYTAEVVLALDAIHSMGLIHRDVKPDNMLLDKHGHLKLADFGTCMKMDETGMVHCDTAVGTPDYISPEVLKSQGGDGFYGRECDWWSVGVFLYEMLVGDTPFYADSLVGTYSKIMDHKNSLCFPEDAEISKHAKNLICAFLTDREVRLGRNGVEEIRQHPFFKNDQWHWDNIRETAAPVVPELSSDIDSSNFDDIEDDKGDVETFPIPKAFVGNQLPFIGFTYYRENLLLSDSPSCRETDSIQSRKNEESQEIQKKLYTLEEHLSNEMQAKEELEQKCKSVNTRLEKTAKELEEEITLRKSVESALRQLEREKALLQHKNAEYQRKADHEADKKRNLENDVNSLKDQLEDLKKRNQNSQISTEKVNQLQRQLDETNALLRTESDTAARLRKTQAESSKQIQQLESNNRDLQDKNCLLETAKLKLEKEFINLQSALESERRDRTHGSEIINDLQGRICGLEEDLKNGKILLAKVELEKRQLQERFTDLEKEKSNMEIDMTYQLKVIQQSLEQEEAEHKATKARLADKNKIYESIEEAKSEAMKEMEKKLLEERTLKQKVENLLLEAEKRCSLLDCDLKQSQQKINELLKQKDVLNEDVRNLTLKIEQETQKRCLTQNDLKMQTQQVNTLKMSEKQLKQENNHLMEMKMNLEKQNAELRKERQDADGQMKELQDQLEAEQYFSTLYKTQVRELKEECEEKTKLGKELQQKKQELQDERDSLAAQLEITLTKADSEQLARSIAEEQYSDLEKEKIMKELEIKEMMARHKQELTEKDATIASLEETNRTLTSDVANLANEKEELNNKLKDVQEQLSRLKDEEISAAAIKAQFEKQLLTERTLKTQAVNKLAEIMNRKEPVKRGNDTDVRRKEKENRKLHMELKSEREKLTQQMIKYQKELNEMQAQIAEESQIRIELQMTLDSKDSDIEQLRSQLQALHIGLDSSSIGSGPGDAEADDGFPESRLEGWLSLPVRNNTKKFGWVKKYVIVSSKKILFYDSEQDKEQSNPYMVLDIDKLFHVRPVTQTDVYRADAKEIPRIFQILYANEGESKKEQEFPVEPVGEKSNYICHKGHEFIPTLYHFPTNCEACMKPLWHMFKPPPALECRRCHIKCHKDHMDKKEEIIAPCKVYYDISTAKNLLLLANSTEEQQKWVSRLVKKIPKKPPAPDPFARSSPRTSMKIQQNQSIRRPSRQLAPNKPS
Procedure, shortened: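 HeLa cells treated 3 h at 2 or 5 μM, then lysed in RIPA buffer with protease and phosphatase inhibitors. Western blot probed with anti-phospho-cofilin Ser3 and anti-actin (1/1000) on the same split membrane; luminescence detection.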

HeLa [17] = test: Induction of cell cycle arrest in human HeLa cells at 2 uM after 48 hrs by propidium iodide-staining based flow cytometry; format: functional; procedure, shortened: as §2
[18] = Drug uptake in human HeLa cell cytoplasm at 3.3 uM after 17 hrs imaged with 488 nm excitation by intrinsic fluorescence based assay; format: ADME, subcellular; procedure, shortened: as §4
[19] = Drug uptake in human HeLa cell nucleus at 3.3 uM after 17 hrs imaged with 488 nm excitation by intrinsic fluorescence based assay; format: ADME, subcellular; procedure, shortened: as §4
[20] = molecular target: T1, Rho-associated protein kinase 2; test: Inhibition of ROCK2 in human HeLa cells assessed as reduction in cofilin phosphorylation at Ser3 at 5 uM after 3 hrs by immunofluorescence assay; format: cell-based
Procedure, shortened: (§5)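 HeLa cells treated 3 h at 2 or 5 μM, with Y-27632 and untreated controls, then formaldehyde-fixed. Phospho-MYPT1 Thr853 or phospho-cofilin Ser3 immunostained with DNA. Confocal 0.5 μm slices plus z-projection, with acquisition settings fixed from the control.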

[21] = molecular target: T1, Rho-associated protein kinase 2; test: Inhibition of ROCK2 in human HeLa cells assessed as reduction in MYPT1 phosphorylation at Thr853 at 5 uM after 3 hrs by immunofluorescence assay; format: cell-based; procedure, shortened: as §5
A-375 [22] = test: Induction of double stranded DNA breaks in human A375 cells assessed as gamma-H2Ax phosphorylation at 2 uM after 24 to 48 hrs by Hoechst 33342 staining-based laser confocal microscopy; format: functional, cell-based
HeLa [23] = test: Cytotoxicity against human HeLa cell spheroids assessed as cell growth inhibition at 300 nM administered at day 3 post expansion and measured […] by 3D-celltiter Glo assay; format: functional, cell-based; procedure, shortened: as §3
HeLa [24] = test: Cytotoxicity against human HeLa cell spheroids assessed as effect on ATP content at 0.3 to 2 uM […] by bioluminescence based assay; format: functional
[25] = molecular target: T1, Rho-associated protein kinase 2; test: Inhibition of ROCK2 (unknown origin) at 1 uM by ATP competition assay relative to control
Procedure, shortened: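 Single-point screen at 1 μM across a 50-kinase panel: recombinant enzymes, 33P-ATP radioactive filter-binding assay, duplicates, activity expressed relative to no-compound control.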

IC50 (A-431) | IC50 (A-375 [6]) | IC50 (NCI-H358) | Drug uptake [7] | Drug uptake [10] | IC50 (U-87 MG) | SMILES | IC50 (M21 [1]) | Activity (A-375 [2]) | Activity (HeLa [3]) | Activity (A549 [5]) | IC50 (M21 [8]) | other results
645 nM | 440 nM | 7700 nM | Active | Active | 440 nM | c1cc(-c2cnco2)nc(-c2cnc(-c3cccc(-c4ncc(-c5cccc(-c6cnco6)n5)o4)n3)o2)c1 | 7240 nM | inactive | inactive | Active | 1560 nM | IC50 (HEK293): 457 nM; growth inhibition (GI) (HeLa [4]): Active; Activity (HeLa [9]): Active
 |  |  |  |  |  | CN(C)CCOc1cc(-c2ncc(-c3cccc(-c4cnco4)n3)o2)nc(-c2ncc(-c3cccc(-c4cnco4)n3)o2)c1 |  |  |  |  |  | Drug uptake [11]: Active; growth inhibition (GI) (HeLa [12]): 25%; Drug uptake [13]: Active; Activity (A549 [14]): Active; Activity (HeLa [15]): Active; inhibition [16]: Active; Activity (HeLa [17]): inactive; Drug uptake [18]: Active; Drug uptake [19]: Active; inhibition [20]: Active; inhibition [21]: Active; Activity (A-375 [22]): inactive
541 nM | 592 nM | 3750 nM | Active | Active | 246 nM | c1cc(-c2cnco2)nc(-c2cnc(-c3cccc(-c4cccc(-c5ncc(-c6cccc(-c7cnco7)n6)o5)n4)n3)o2)c1 | 3570 nM | inactive | inactive | Active | 1580 nM | growth inhibition (GI) (HeLa [23]): Active; Activity (HeLa [24]): Active; inhibition [25]: 70%
